Test results reported in ChEMBL document CHEMBL1132288, “Synthesis and in vitro pharmacology of a series of new chiral histamine H3-receptor ligands: 2-(R and S)-Amino-3-(1H-imidazol-4(5)-yl)propyl ether derivatives” (J Med Chem, 1999).
The source made the active and inactive calls. The calls are words filed in the database; no cut-off is given here.

Assays:
[1] = target: Histamine H3 receptor (Rattus norvegicus) (UniProt Q9QYN8); assay: Binding affinity for Histamine H3 receptor
Method in brief: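 Affinity for the H3 receptor measured in an in vitro binding assay by displacement of the radioligand [3H]R-(α)-methylhistamine.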

[2] = target: Histamine H3 receptor (Rattus norvegicus) (UniProt Q9QYN8); conditions: 10e-8 M
[3] = target: Histamine H3 receptor (Rattus norvegicus) (UniProt Q9QYN8); conditions: Striatum; 10e-8 M
[4] = target: Histamine H3 receptor (Rattus norvegicus) (UniProt Q9QYN8); assay: Agonistic activity, Histamine H3 receptor dependent activation of G-proteins with GTP gamma-[35S] autoradiography of rat cortical tissue sections. at 10e-5 M conc.;no response above basal; assay type: functional
Method in brief: (§1)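 Rat brain tissue sections were incubated with the test compound at the stated concentrations together with GTPγ[35S], then washed and dried. Film autoradiograms were digitized and quantified against [14C] standards. Responses were read from cerebral cortex and striatum, four animals per region, with cerebellum (no H3 receptors) as a nonspecific-effect control.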

[5] = target: Histamine H3 receptor (Rattus norvegicus) (UniProt Q9QYN8); assay: Agonistic activity, Histamine H3 receptor dependent activation of G-proteins with GTP gamma-[35S] autoradiography of rat striatal tissue sections. at 10e-5 M conc.;no response above basal; assay type: functional; method in brief: as §1
[6] = target: Histamine H3 receptor (Rattus norvegicus) (UniProt Q9QYN8); assay: Agonistic activity, Histamine H3 receptor dependent activation of G-proteins with GTP gamma-[35S] autoradiography of rat striatal tissue sections. at 10e-5 M conc.; half-maximal response; assay type: functional; conditions: filed as partial agonist; method in brief: as §1
[7] = target: Histamine H3 receptor (Rattus norvegicus) (UniProt Q9QYN8); assay: Agonistic activity, Histamine H3 receptor dependent activation of G-proteins with GTP gamma-[35S] autoradiography of rat cortical tissue sections. at 10e-5 M conc.; half-maximal response; assay type: functional; conditions: filed as partial agonist; method in brief: as §1
[8] = target: Histamine H3 receptor (Rattus norvegicus) (UniProt Q9QYN8); conditions: filed as antagonist; 10e-5 M
[9] = target: Histamine H3 receptor (Rattus norvegicus) (UniProt Q9QYN8); conditions: filed as antagonist, 10e-6 M
[10] = target: Histamine H3 receptor (Rattus norvegicus) (UniProt Q9QYN8); conditions: Striatum; filed as antagonist; 10e-5 M
[11] = target: Histamine H3 receptor (Rattus norvegicus) (UniProt Q9QYN8); conditions: Striatum, filed as antagonist, 10e-6 M
[12] = target: Histamine H3 receptor (Rattus norvegicus) (UniProt Q9QYN8); assay: Agonistic activity, Histamine H3 receptor dependent activation of G-proteins with GTP gamma-[35S] autoradiography of rat striatal tissue sections. at 10e-5 M conc.; maximal response; assay type: functional; conditions: filed as agonist; method in brief: as §1
[13] = target: Histamine H3 receptor (Rattus norvegicus) (UniProt Q9QYN8); assay: Agonistic activity, Histamine H3 receptor dependent activation of G-proteins with GTP gamma-[35S] autoradiography of rat cortical tissue sections. at 10e-5 M conc.; maximal response; assay type: functional; conditions: filed as agonist; method in brief: as §1
Histamine H3 receptor [14] = target: T1, Histamine H3 receptor (Rattus norvegicus, UniProt Q9QYN8); assay: Binding affinity of compound against Histamine H3 receptor
T1 sequence (Q9QYN8 whole entry): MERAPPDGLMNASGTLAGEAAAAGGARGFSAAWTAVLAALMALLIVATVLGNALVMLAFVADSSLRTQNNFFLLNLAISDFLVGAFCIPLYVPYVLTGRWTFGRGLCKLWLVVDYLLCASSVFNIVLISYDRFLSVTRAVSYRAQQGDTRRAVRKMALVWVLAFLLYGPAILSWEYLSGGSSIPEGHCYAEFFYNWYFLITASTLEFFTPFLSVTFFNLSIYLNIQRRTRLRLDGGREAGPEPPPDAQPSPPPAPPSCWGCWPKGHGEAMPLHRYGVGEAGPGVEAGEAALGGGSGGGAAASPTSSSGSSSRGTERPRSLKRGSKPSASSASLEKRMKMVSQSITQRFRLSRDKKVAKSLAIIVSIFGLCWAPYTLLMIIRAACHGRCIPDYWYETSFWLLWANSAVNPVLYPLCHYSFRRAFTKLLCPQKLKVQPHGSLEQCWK
Method in brief: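 Displacement of the radioligand [3H]R-(α)-methylhistamine from the histamine H3 receptor in an in vitro receptor binding assay.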

[15] = target: Histamine H3 receptor (Rattus norvegicus) (UniProt Q9QYN8); conditions: filed as antagonist
[16] = target: Histamine H3 receptor (Rattus norvegicus) (UniProt Q9QYN8); conditions: filed as antagonist; 10e-6 M
[17] = target: Histamine H3 receptor (Rattus norvegicus) (UniProt Q9QYN8); conditions: filed as antagonist; remark: listed apart in the source
[18] = target: Histamine H3 receptor (Rattus norvegicus) (UniProt Q9QYN8); conditions: Striatum; filed as antagonist; 10e-6 M
[19] = target: Histamine H3 receptor (Rattus norvegicus) (UniProt Q9QYN8); assay: Agonistic activity, Histamine H3 receptor dependent activation of G-proteins with GTP gamma-[35S] autoradiography of rat cortical tissue sections. at 10e-5 M conc; maximal response; assay type: functional; conditions: filed as agonist; method in brief: as §1
[20] = target: Histamine H3 receptor (Rattus norvegicus) (UniProt Q9QYN8); assay: Agonistic activity, H3-receptor dependent activation of G-proteins with GTP gamma-[35S] autoradiography of rat striatal tissue sections. at 10e-5 M conc.; maximal response; assay type: functional; conditions: filed as agonist; method in brief: as §1
[21] = target: Histamine H3 receptor (Rattus norvegicus) (UniProt Q9QYN8); assay: Agonistic activity, H3-receptor dependent activation of G-proteins with GTP gamma-[35S] autoradiography of rat cortical tissue sections. at 10e-5 M conc.; maximal response; assay type: functional; conditions: filed as agonist; method in brief: as §1
[22] = target: Histamine H3 receptor (Rattus norvegicus) (UniProt Q9QYN8); conditions: filed as antagonist; 10e-5 M; remark: listed apart in the source
[23] = target: Histamine H3 receptor (Rattus norvegicus) (UniProt Q9QYN8); conditions: Striatum, 10e-5 M
[24] = target: Histamine H3 receptor (Rattus norvegicus) (UniProt Q9QYN8); conditions: filed as agonist; 10e-5 M
[25] = target: Histamine H3 receptor (Rattus norvegicus) (UniProt Q9QYN8); conditions: filed as antagonist; 10e-6 M; remark: listed apart in the source
[26] = target: Histamine H3 receptor (Rattus norvegicus) (UniProt Q9QYN8); conditions: filed as antagonist; 10e-8 M
[27] = target: Histamine H3 receptor (Rattus norvegicus) (UniProt Q9QYN8); conditions: Striatum; filed as antagonist; 10e-8 M
Histamine H3 receptor [28] = target: T1, Histamine H3 receptor; assay: PKi was measured by Histamine H3 receptor binding assay (N-alpha-MeHA) on rat cerebral cortex.; assay type: tissue-based
Method in brief: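 Affinity measured by displacement of the radioligand [3H]R-(α)-methylhistamine in an in vitro H3-receptor binding assay.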

[29] = target: Histamine H3 receptor (Rattus norvegicus) (UniProt Q9QYN8); assay: Agonistic activity, Histamine H3 receptor dependent activation of G-proteins with GTP gamma-[35S] autoradiography of rat cortical tissue sections. at 10e-5 M conc.; weak response (between half-maximal and basal; assay type: functional; conditions: filed as partial agonist; method in brief: as §1

Sequence of Histamine H3 receptor (Rattus norvegicus) (Q9QYN8 whole entry): as above

C[C@H](c1c[nH]cn1)[C@@H](C)N
pD2 [1]: 8.5

C[C@@H](N)Cc1c[nH]cn1
pD2 [1]: 8.4

Ic1ccc(COCCCc2c[nH]cn2)cc1.NCCc1c[nH]cn1
Antagonist activity [2]: inactive | Antagonist activity [3]: inactive

N[C@@H](COCc1ccccc1)Cc1c[nH]cn1
Agonistic activity [4]: inactive | Agonistic activity [5]: inactive

N[C@H](COCc1ccc(Br)cc1)Cc1c[nH]cn1
Agonistic activity [6]: Partial agonist | Agonistic activity [7]: Partial agonist

NCCc1c[nH]cn1.N[C@H](COCc1ccccc1)Cc1c[nH]cn1
Antagonist activity [8]: Antagonist | Antagonist activity [9]: Antagonist | Antagonist activity [10]: Antagonist | Antagonist activity [11]: Antagonist

N[C@H](COCC1CCCCC1)Cc1c[nH]cn1
Agonistic activity [12]: Agonist | Agonistic activity [13]: Agonist

N[C@H](Cc1ccccc1)C(=O)NCCc1c[nH]cn1
Ki (Histamine H3 receptor [14]): > 10000 nM

N=C(N)CCCc1c[nH]cn1
pD2 [1]: 9

NCCc1c[nH]cn1.N[C@H](COCc1ccc(I)cc1)Cc1c[nH]cn1
Antagonist activity [15]: Partial antagonist | Antagonist activity [16]: Partial antagonist | Antagonist activity [17]: Partial antagonist | Antagonist activity [18]: Partial antagonist

c1nc(CC2CCNCC2)c[nH]1
pD2 [1]: 8

N[C@H]1C[C@@H]1c1c[nH]cn1 [VUF-5297]
Ki (Histamine H3 receptor [14]): 25.1 nM

N[C@@H](COCC1CCCCC1)Cc1c[nH]cn1
Agonistic activity [19]: Agonist | Agonistic activity [12]: Agonist

N[C@@H](Cc1ccccc1)C(=O)N[C@@H]1C[C@H]1c1c[nH]cn1
pD2 [1]: 8.7

NCCCCCc1c[nH]cn1
Agonistic activity [20]: Agonist | Agonistic activity [21]: Agonist

NCCc1c[nH]cn1.N[C@H](COCc1ccc(Br)cc1)Cc1c[nH]cn1
Antagonist activity [22]: Partial antagonist | Antagonist activity [9]: Antagonist | Antagonist activity [23]: Partial agonist | Antagonist activity [11]: Antagonist

N=C(NCc1ccc(Cl)cc1)SCCCc1c[nH]cn1.NCCc1c[nH]cn1
Antagonist activity [2]: inactive | Antagonist activity [3]: inactive

N[C@H](/C=C\[C@@H]1C[C@H]1c1c[nH]cn1)CC1CCCCC1
Ki (Histamine H3 receptor [14]): 100 nM

C[C@H]1NCC[C@@H]1c1c[nH]cn1
pD2 [1]: 7.1

NCCc1c[nH]cn1
Agonistic activity [12]: Agonist | Agonistic activity [13]: Agonist | pD2 [1]: 7.2 | Agonist activity [24]: Agonist | Antagonist activity [25]: Antagonist

N[C@H](/C=C/[C@@H]1C[C@H]1c1c[nH]cn1)CC1CCCCC1
Ki (Histamine H3 receptor [14]): 0.398 nM

N[C@@H](Cc1ccccc1)C(=O)NCCc1c[nH]cn1
Ki (Histamine H3 receptor [14]): 100 nM

N[C@@H]1C[C@H]1c1cnc[nH]1 [VUF-5296]
Ki (Histamine H3 receptor [14]): 3.16 nM

CC(C)(C)CCC#C[C@@H]1C[C@H]1c1c[nH]cn1 [CIPRALISANT]
pD2 [1]: 8.5 | Ki (Histamine H3 receptor [14]): 0.126 nM

NCCc1c[nH]cn1.N[C@H](COCC1CCCCC1)Cc1c[nH]cn1
Antagonist activity [8]: Antagonist | Antagonist activity [9]: Antagonist | Antagonist activity [10]: Antagonist | Antagonist activity [11]: Antagonist

N[C@@H](Cc1ccccc1)C(=O)N[C@H]1C[C@@H]1c1c[nH]cn1
Ki (Histamine H3 receptor [14]): 20 nM

NCCc1c[nH]cn1.N[C@@H](COCC1CCCCC1)Cc1c[nH]cn1
Antagonist activity [8]: Antagonist | Antagonist activity [9]: Antagonist | Antagonist activity [10]: Antagonist | Antagonist activity [11]: Antagonist

CNCCc1cnc[nH]1
pD2 [1]: 7.7

N[C@H](COCc1ccc(I)cc1)Cc1c[nH]cn1
Agonistic activity [4]: inactive | Agonistic activity [5]: inactive

N[C@@H](COCc1ccc(Br)cc1)Cc1c[nH]cn1
Agonistic activity [6]: Partial agonist | Agonistic activity [7]: Partial agonist

NCCc1c[nH]cn1.N[C@@H](COCc1ccc(Br)cc1)Cc1c[nH]cn1
Antagonist activity [22]: Partial antagonist | Antagonist activity [9]: Antagonist | Antagonist activity [23]: Partial agonist | Antagonist activity [11]: Antagonist

C[C@H](N)[C@@H](C)c1c[nH]cn1
pD2 [1]: 6.5

N[C@@H](COCc1ccc(I)cc1)Cc1c[nH]cn1
Agonistic activity [4]: inactive | Agonistic activity [5]: inactive

N=C(N)SCCc1c[nH]cn1
pD2 [1]: 8.1

NCCc1c[nH]cn1.N[C@@H](COCc1ccccc1)Cc1c[nH]cn1
Antagonist activity [8]: Antagonist | Antagonist activity [9]: Antagonist | Antagonist activity [10]: Antagonist | Antagonist activity [11]: Antagonist

C[C@@H]1NCC[C@H]1c1c[nH]cn1
pD2 [1]: 7.1

NCCc1c[nH]cn1.S=C(NC1CCCCC1)N1CCC(c2c[nH]cn2)CC1
Antagonist activity [26]: Agonist | Antagonist activity [27]: Antagonist

c1ccc(COCCCc2c[nH]cn2)cc1 [PROXYFAN]
Ki (Histamine H3 receptor [28]): 5.01 nM

NCCc1c[nH]cn1.N[C@@H](COCc1ccc(I)cc1)Cc1c[nH]cn1
Antagonist activity [22]: Partial antagonist | Antagonist activity [9]: Antagonist | Antagonist activity ([23]; filed as antagonist): Partial agonist | Antagonist activity [11]: Antagonist

N[C@H](COCc1ccccc1)Cc1c[nH]cn1
Agonistic activity [29]: Partial agonist | Agonistic activity [6]: Partial agonist
